The values that follow come from ChEMBL document CHEMBL1142297, “2,6-Diaryl-4-phenacylaminopyrimidines as potent and selective adenosine A(2A) antagonists with reduced hERG liability” (Bioorg Med Chem Lett, 2008).

SMILES strings stand for the structures. In brackets after ≈: the same amount, converted by molar mass.

Data set [1] concerns the target T1, Adenosine receptor A2a (Homo sapiens, UniProt P29274). Nature of the data set: Displacement of [3H]ZM241385 from human adenosine A2A receptor expressed in HEK293 cells. The format is cell-based. On the technique in general: In a radioligand displacement assay an active substance lowers the binding of a labelled ligand.
The species named for data set [2] is Homo sapiens. Kind of data set: Selectivity for human adenosine A2A receptor over human adenosine A1 receptor. In short, it runs like this:
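Ki ratio from radioligand displacement in HEK293 cells expressing human receptors. A2A uses [3H]-ZM241385 and A1 uses [3H]-DPCPX. A standard antagonist is included on each plate. Geometric means of 3–6 independent experiments, SD ≤20%.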

Data set [3] concerns the target Cytochrome P450 3A4 (Homo sapiens, UniProt P08684). Nature of the data set: Inhibition of CYP3A4. In kind it is ADME. A digest of the protocol:
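Recombinant CYP3A4 in microsomes from transfected cells expressing only that isoform, with the fluorescent substrate BFC; ketoconazole as positive control. IC50 determined; compounds with IC50 < 30 µM run in two or three experiments.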

A short description of data set [4]: Metabolic stability in human liver microsomes. In kind it is ADME, Microsome. On the technique in general: Microsomes from liver hold many membrane-bound enzymes, among them those of drug oxidation.
The target in data set [5] is Cytochrome P450 2D6 (Homo sapiens, UniProt P10635). Kind of data set: Inhibition of CYP2D6. The format is ADME. In short, it runs like this:
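Recombinant CYP2D6 in microsomes from transfected cells, with the fluorescent substrate AMMC; quinidine as positive control. IC50 determined; compounds with IC50 < 30 μM assayed in two or three experiments.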

Data set [6] addresses Voltage-gated inwardly rectifying potassium channel KCNH2 (Homo sapiens, UniProt Q12809). Kind of data set: Inhibition of human ERG expressed in HEK cells assessed as effect on electric current by patch clamp assay. In kind it is cell-based, HEK293. A digest of the protocol: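 hERG potassium current was recorded by patch clamp in a HEK cell line stably carrying hERG. Each compound was applied at six concentrations (0.1 nM, 1 nM, 10 nM, 100 nM, 1 μM, 10 μM), and its effect on current was read at the end of a 5-min application. Cisapride (30 nM) served as positive control.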
Background: The patch-clamp technique gives a direct electrical read-out from membranes.

Data set [7] is described as follows: Solubility in buffer solution at pH 2. The format is physicochemical. In short, it runs like this:
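About 1 mg of solid is weighed into pH 2.00 buffer solution, sonicated 10 min, shaken overnight and centrifuged. The supernatant is quantified by HPLC against a standard curve of known dilutions of authentic sample.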

For data set [8], the target named is T1, Adenosine receptor A2a. Nature of the data set: Antagonist activity at human adenosine A2A receptor expressed in HEK293 cells by cAMP assay. The format is functional, cell-based.

Cytochrome P450 3A4, sequence (P08684 whole entry, canonical isoform): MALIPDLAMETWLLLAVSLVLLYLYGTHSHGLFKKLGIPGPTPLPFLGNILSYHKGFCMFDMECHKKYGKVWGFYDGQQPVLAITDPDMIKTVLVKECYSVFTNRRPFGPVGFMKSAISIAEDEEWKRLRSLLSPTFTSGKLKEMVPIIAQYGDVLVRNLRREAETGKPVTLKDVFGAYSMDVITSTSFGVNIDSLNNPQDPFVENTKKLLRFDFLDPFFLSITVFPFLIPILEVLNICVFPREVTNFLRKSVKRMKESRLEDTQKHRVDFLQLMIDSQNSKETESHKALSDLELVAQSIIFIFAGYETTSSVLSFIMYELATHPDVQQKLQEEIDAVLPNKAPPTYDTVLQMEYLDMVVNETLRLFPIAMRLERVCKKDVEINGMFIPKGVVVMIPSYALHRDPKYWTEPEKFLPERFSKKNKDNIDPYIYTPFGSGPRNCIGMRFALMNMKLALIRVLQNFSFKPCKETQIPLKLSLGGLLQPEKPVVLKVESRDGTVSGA
T1 sequence (P29274 whole entry): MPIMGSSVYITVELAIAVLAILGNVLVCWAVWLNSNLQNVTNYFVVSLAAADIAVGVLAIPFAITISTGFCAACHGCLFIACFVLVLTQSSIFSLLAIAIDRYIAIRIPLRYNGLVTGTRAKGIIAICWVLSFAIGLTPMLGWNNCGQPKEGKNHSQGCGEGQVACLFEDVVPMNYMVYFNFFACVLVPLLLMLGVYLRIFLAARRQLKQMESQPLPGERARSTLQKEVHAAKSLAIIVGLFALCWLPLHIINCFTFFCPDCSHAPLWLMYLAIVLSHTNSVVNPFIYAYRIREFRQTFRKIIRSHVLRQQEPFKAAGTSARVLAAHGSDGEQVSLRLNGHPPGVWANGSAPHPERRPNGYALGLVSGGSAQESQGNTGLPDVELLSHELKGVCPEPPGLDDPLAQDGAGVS
Cytochrome P450 2D6, sequence (P10635 whole entry): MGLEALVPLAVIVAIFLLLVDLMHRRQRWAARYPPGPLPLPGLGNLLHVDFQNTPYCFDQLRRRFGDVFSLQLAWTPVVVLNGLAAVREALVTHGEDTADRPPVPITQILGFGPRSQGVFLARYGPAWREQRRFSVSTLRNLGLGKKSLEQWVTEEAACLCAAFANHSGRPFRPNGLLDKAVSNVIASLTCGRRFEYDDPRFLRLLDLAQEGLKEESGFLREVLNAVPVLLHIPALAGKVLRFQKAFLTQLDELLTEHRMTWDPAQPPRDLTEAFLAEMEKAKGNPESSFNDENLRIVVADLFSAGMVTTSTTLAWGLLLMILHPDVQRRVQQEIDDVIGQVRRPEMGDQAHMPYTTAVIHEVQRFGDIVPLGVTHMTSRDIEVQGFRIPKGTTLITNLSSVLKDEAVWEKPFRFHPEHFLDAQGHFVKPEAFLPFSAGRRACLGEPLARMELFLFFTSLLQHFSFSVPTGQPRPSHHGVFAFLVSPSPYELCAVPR
Voltage-gated inwardly rectifying potassium channel KCNH2, sequence (Q12809 whole entry): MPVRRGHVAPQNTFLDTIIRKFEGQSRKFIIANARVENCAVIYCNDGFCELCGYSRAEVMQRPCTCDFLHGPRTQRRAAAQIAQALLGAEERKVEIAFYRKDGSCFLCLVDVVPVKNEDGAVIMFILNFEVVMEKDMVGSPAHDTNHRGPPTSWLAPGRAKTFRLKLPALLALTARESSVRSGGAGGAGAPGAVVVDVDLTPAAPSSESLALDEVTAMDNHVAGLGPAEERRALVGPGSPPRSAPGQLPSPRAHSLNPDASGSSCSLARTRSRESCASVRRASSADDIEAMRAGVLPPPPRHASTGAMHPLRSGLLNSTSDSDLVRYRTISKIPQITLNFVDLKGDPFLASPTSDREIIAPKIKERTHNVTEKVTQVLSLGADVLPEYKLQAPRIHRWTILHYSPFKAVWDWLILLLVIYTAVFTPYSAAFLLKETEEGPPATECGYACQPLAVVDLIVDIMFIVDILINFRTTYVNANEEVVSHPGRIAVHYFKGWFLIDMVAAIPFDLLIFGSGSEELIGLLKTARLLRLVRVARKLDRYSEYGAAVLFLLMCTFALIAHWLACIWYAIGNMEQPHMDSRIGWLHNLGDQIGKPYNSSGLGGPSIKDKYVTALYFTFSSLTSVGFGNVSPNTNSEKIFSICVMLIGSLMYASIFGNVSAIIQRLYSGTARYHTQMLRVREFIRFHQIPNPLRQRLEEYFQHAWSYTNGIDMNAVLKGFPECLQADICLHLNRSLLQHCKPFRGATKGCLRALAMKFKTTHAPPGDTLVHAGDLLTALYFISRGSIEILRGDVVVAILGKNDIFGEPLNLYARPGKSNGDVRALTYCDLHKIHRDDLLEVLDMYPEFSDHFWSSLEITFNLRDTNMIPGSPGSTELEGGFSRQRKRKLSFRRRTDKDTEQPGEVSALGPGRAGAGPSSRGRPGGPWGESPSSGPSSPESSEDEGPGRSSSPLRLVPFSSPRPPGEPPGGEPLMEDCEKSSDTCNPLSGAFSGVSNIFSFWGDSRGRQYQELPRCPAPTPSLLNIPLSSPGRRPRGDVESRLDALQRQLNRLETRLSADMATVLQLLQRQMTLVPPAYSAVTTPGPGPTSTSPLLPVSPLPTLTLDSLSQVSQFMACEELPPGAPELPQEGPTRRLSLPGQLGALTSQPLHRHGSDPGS

In turn, `Cc1cc(C)n(-c2cc(NC(=O)Cc3ccc(CN4CCOCC4)cc3)nc(-c3ccc(C)o3)n2)n1` displayed a Ki in data set [1] of 0.8 nM. In data set [2], the Selectivity ratio turned out to be 179.
Take `COc1ccc(CC(=O)Nc2cc(-n3cccn3)nc(-c3ccc(C)o3)n2)cc1`: the affinity in data set [1] corresponds to a Ki of 10 nM. Besides, the Selectivity ratio in data set [2] amounted to 12.
`CCOc1ccc(CC(=O)Nc2cc(-n3nc(C)cc3C)nc(-c3ccccn3)n2)cc1OC` registered an IC50 in data set [3] of 7000 nM. The molecule also had a Ki in data set [1] of 1 nM. Besides, the Selectivity ratio in data set [2] was determined as 257. In addition, the CLint scaled in data set [4] amounted to 47 mL/min/kg.
Turning to `Cc1cc(C)n(-c2cc(NC(=O)Cc3ccc(CN(C)C)cc3)nc(-c3ccc(C)o3)n2)n1`, the Ki in data set [1] was determined as 0.2 nM. The Selectivity ratio in data set [2] came out at 80.
`COc1ccc(CC(=O)Nc2cc(-c3nccs3)nc(-c3ccc(C)o3)n2)cc1` yielded a Ki in data set [1] of 6 nM. The Selectivity ratio in data set [2] is 12.
For the molecule `COc1cc(CC(=O)Nc2cc(-n3nc(C)cc3C)nc(-c3ccc(C)o3)n2)cc(OC)c1`, the IC50 in data set [3] is > 5000 nM; in data set [5], > 5000 nM; in data set [6], > 3000 nM. For the same molecule, the Ki in data set [1] was 2 nM. Moreover, in data set [2], the Selectivity ratio was 487. For the same molecule, in data set [7], the solubility was < 100 µg/mL. The molecule further returned a CLint scaled in data set [4] of 78 mL/min/kg.
Take `Cc1cc(C)n(-c2cc(NC(=O)Cc3ccc(N(C)C)cc3)nc(-c3ccc(C)o3)n2)n1`: in data set [1], affinity was put at a Ki of 2 nM. Also, in data set [2], the Selectivity ratio was found to be 162.
In data set [1], `COc1ccc(CC(=O)Nc2cc(-n3nc(C)cc3C)nc(-c3ccc(C)o3)n2)cc1` gave a Ki of 4 nM. In addition, the Selectivity ratio in data set [2] was 61.
`Cc1cc(C)n(-c2cc(NC(=O)Cc3ccc(S(C)(=O)=O)cc3)nc(-c3ccccn3)n2)n1`: the values for the IC50 in data set [3] and in data set [8] were > 10000 nM and 100 nM, respectively. In addition, the affinity in data set [1], expressed as Ki, was 1 nM. For the same molecule, the Selectivity ratio in data set [2] worked out at 148. The molecule also showed a solubility in data set [7] of 500 µg/mL (≈ 1080 µM). Further, the CLint scaled in data set [4] was 7 mL/min/kg.
For `COc1cc(CC(=O)Nc2cc(-n3nc(C)cc3C)nc(-c3ccccn3)n2)cc(OC)c1`, in data set [3], the IC50 was 1300 nM. Further, the affinity in data set [1] corresponds to a Ki of 1 nM. For the same molecule, the Selectivity ratio in data set [2] was 477.
Regarding `COc1ccc(CC(=O)Nc2cc(-n3nc(C)cc3C)nc(-c3ccc(C)o3)n2)cc1C`, the Ki in data set [1] stood at 3 nM. In addition, in data set [2], the Selectivity ratio amounted to 411.
On to `Cc1cc(C)n(-c2cc(NC(=O)Cc3cc(F)cc(F)c3)nc(-c3ccc(C)o3)n2)n1`, for which, in data set [1], affinity was put at a Ki of 5 nM. Moreover, the Selectivity ratio in data set [2] came out at 126.
`Cc1cc(C)n(-c2cc(NC(=O)Cc3ccc(NS(C)(=O)=O)cc3)nc(-c3ccc(C)o3)n2)n1` came in with a Ki in data set [1] of 5 nM. For the same molecule, the Selectivity ratio in data set [2] is 90.
The like results for `COc1ccc(CC(=O)Nc2cc(-n3nc(C)cc3C)nc(-c3ccc(C)o3)n2)cc1OC` were, in that order, 2 nM and 180.
`COc1ccc(CC(=O)Nc2cc(-n3nc(C)cc3C)nc(-c3ccccn3)n2)cc1` had an IC50 in data set [3] of 1800 nM. The same molecule had a Ki in data set [1] of 1 nM. Besides, the Selectivity ratio in data set [2] is 66.
In the case of `Cc1cc(C)n(-c2cc(NC(=O)Cc3ccc(F)c(F)c3)nc(-c3ccc(C)o3)n2)n1`, the Ki in data set [1] was 5 nM. The Selectivity ratio in data set [2] was determined as 152.
As to `Cc1cc(C)cc(CC(=O)Nc2cc(-n3nc(C)cc3C)nc(-c3ccccn3)n2)c1`, the IC50 in data set [3] is > 10000 nM. In data set [1], this molecule had a Ki of 3 nM. In addition, the Selectivity ratio in data set [2] was 186. This molecule returned an intrinsic metabolic clearance (CLint scaled) in data set [4] of 113 mL/min/kg.
The molecule `COc1ccc(CC(=O)Nc2cc(-c3nccs3)nc(-c3ccccn3)n2)cc1` showed a Ki in data set [1] of 1 nM. In addition, the Selectivity ratio in data set [2] stood at 18.
The molecule `COc1ccc(CC(=O)Nc2cc(-n3nc(C)cc3C)nc(-c3ccc(C)o3)n2)cc1F` yielded a Ki in data set [1] of 3 nM. For the same molecule, in data set [2], the Selectivity ratio came to 129.

The term Ki denotes a dissociation constant, usually derived from enzyme kinetics or from competition with a known ligand. Low readings indicate a stronger hold on the target, high ones a looser hold on the target. Usually IC50 stands for the concentration that gives 50% inhibition. For orientation: CLint scaled means the rate of metabolic loss divided by the concentration. One may read the solubility as how much of the substance goes into solution per volume. A high value points to much dissolved substance.
